Measured values as given in ChEMBL document CHEMBL1926577, “Novel 1,3,4-heterodiazole analogues: synthesis and in-vitro antitumor activity” (2012).

Key:
Assay type in all cases: functional
[1] = test system: SF-295; test: Growth inhibition of human SF295 cells at 10 uM after 48 hrs by coulter counter method; conditions: SF-295, 48 h, read-out: GI
Outline: (§1)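 NCI 60-cell-line panel, single dose. Compound dissolved first in DMSO, then diluted in phosphate-buffered saline so that every final dilution held under 1% DMSO. Duplicate wells received cells at 6 × 10⁴ cells/ml. Controls held PBS/DMSO at the same dilution. Plates were incubated 48 h at 37 °C under 5% CO₂. Cells were then diluted 10-fold in saline and counted on a Coulter counter, with counts corrected for the dilution. Results are given as percent growth inhibition.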

[2] = test system: NCI-H322M; test: Growth inhibition of human NCI-H322M cells at 10 uM after 48 hrs by coulter counter method; conditions: read-out: GI; outline: as §1
[3] = test system: PC-3; test: Growth inhibition of human PC3 cells at 10 uM after 48 hrs by coulter counter method; conditions: PC-3, 48 h, read-out: GI; outline: as §1
[4] = test system: CCRF-CEM; test: Growth inhibition of human CCRF-CEM cells at 10 uM after 48 hrs by coulter counter method; conditions: read-out: GI; outline: as §1
[5] = test system: HT-29; test: Growth inhibition of human HT-29 cells at 10 uM after 48 hrs by coulter counter method; conditions: HT-29, 48 h, read-out: GI; outline: as §1
[6] = test system: HCT-116; test: Growth inhibition of human HCT116 cells at 10 uM after 48 hrs by coulter counter method; conditions: HCT-116, 48 h, read-out: GI; outline: as §1
[7] = test system: SK-MEL-5; test: Growth inhibition of human SK-MEL-5 cells at 10 uM after 48 hrs by coulter counter method; conditions: SK-MEL-5, 48 h, read-out: GI; outline: as §1
[8] = test system: HL-60(TB); test: Growth inhibition of human HL-60(TB) cells at 10 uM after 48 hrs by coulter counter method; conditions: HL-60, 48 h, read-out: GI
Outline: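 Single-dose screen on the NCI 60-line panel (leukemia subpanel). Compound is dissolved in DMSO and diluted in PBS, with final DMSO below 1%. Duplicate wells hold 6 × 10⁴ cells/ml at 37 °C, 5% CO₂, for 48 h. Cells are counted by Coulter counter after 10-fold saline dilution. Read-out is percent growth versus PBS/DMSO controls, expressed as % growth inhibition.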

[9] = test system: SK-MEL-2; test: Growth inhibition of human SK-MEL-2 cells at 10 uM after 48 hrs by coulter counter method; conditions: SK-MEL-2, 48 h, read-out: GI; outline: as §1
[10] = test system: BT-549; test: Growth inhibition of human BT549 cells at 10 uM after 48 hrs by coulter counter method; conditions: BT-549, 48 h, read-out: GI; outline: as §1
[11] = test system: A498; test: Growth inhibition of human A498 cells at 10 uM after 48 hrs by coulter counter method; conditions: A498, 48 h, read-out: GI; outline: as §1
[12] = test system: SF-268; test: Growth inhibition of human SF268 cells at 10 uM after 48 hrs by coulter counter method; conditions: SF-268, 48 h, read-out: GI; outline: as §1
[13] = test system: SK-MEL-28; test: Growth inhibition of human SK-MEL-28 cells at 10 uM after 48 hrs by coulter counter method; conditions: SK-MEL-28, 48 h, read-out: GI; outline: as §1
[14] = test system: MCF7; test: Growth inhibition of human MCF7 cells at 10 uM after 48 hrs by coulter counter method; conditions: MCF7, 48 h, read-out: GI; outline: as §1
[15] = test system: UACC-257; test: Growth inhibition of human UACC257 cells at 10 uM after 48 hrs by coulter counter method; conditions: UACC-257, 48 h, read-out: GI; outline: as §1
[16] = test system: 786-0; test: Growth inhibition of human 786-0 cells at 10 uM after 48 hrs by coulter counter method; conditions: 786-0, 48 h, read-out: GI; outline: as §1
[17] = test system: MDA-MB-435; test: Growth inhibition of human MDA-MB-435 cells at 10 uM after 48 hrs by coulter counter method; conditions: MDA-MB-435, 48 h, read-out: GI; outline: as §1
[18] = test system: TK-10; test: Growth inhibition of human TK10 cells at 10 uM after 48 hrs by coulter counter method; conditions: TK-10, 48 h, read-out: GI; outline: as §1
[19] = test system: M14; test: Growth inhibition of human M14 cells at 10 uM after 48 hrs by coulter counter method; conditions: M14, 48 h, read-out: GI; outline: as §1
[20] = test system: ACHN; test: Growth inhibition of human ACHN cells at 10 uM after 48 hrs by coulter counter method; conditions: read-out: GI; outline: as §1
[21] = test system: UACC-62; test: Growth inhibition of human UACC62 cells at 10 uM after 48 hrs by coulter counter method; conditions: UACC-62, 48 h, read-out: GI; outline: as §1
[22] = test system: NCI/ADR-RES; test: Growth inhibition of human NCI/ADR-RES cells at 10 uM after 48 hrs by coulter counter method; conditions: read-out: GI; outline: as §1
[23] = test system: SNB-19; test: Growth inhibition of human SNB19 cells at 10 uM after 48 hrs by coulter counter method; conditions: SNB-19, 48 h, read-out: GI; outline: as §1
[24] = test system: KM12; test: Growth inhibition of human KM12 cells at 10 uM after 48 hrs by coulter counter method; conditions: KM12, 48 h, read-out: GI; outline: as §1
[25] = test system: IGROV-1; test: Growth inhibition of human IGROV1 cells at 10 uM after 48 hrs by coulter counter method; conditions: IGROV-1, 48 h, read-out: GI; outline: as §1
[26] = test system: EKVX; test: Growth inhibition of human EKVX cells at 10 uM after 48 hrs by coulter counter method; conditions: read-out: GI; outline: as §1
[27] = test system: CAKI-1; test: Growth inhibition of human Caki1 cells at 10 uM after 48 hrs by coulter counter method; conditions: CAKI-1, 48 h, read-out: GI; outline: as §1
[28] = test system: HCT-15; test: Growth inhibition of human HCT15 cells at 10 uM after 48 hrs by coulter counter method; conditions: HCT-15, 48 h, read-out: GI; outline: as §1
[29] = test system: NCI-H226; test: Growth inhibition of human NCI-H226 cells at 10 uM after 48 hrs by coulter counter method; conditions: NCI-H226, 48 h, read-out: GI; outline: as §1
[30] = test system: T47D; test: Growth inhibition of human T47D cells at 10 uM after 48 hrs by coulter counter method; conditions: read-out: GI; outline: as §1
[31] = test system: Malme-3M; test: Growth inhibition of human MALME-3M cells at 10 uM after 48 hrs by coulter counter method; conditions: read-out: GI; outline: as §1
[32] = test system: MDA-MB-468; test: Growth inhibition of human MDA-MB-468 cells at 10 uM after 48 hrs by coulter counter method; conditions: MDA-MB-468, 48 h, read-out: GI; outline: as §1
[33] = test system: K562; test: Growth inhibition of human K562 cells at 10 uM after 48 hrs by coulter counter method; conditions: K562, 48 h, read-out: GI; outline: as §1
[34] = test system: A549; test: Growth inhibition of human A549 cells at 10 uM after 48 hrs by coulter counter method; conditions: A549, 48 h, read-out: GI; outline: as §1
[35] = test system: SN12C; test: Growth inhibition of human SN12C cells at 10 uM after 48 hrs by coulter counter method; conditions: read-out: GI; outline: as §1
[36] = test system: NCI-H23; test: Growth inhibition of human NCI-H23 cells at 10 uM after 48 hrs by coulter counter method; conditions: NCI-H23, 48 h, read-out: GI; outline: as §1
[37] = test system: SR; test: Growth inhibition of human SR cells at 10 uM after 48 hrs by coulter counter method; conditions: read-out: GI; outline: as §1
[38] = test system: LOX IMVI; test: Growth inhibition of human LOXIMVI cells at 10 uM after 48 hrs by coulter counter method; conditions: read-out: GI; outline: as §1
[39] = test system: NCI-H522; test: Growth inhibition of human NCI-H522 cells at 10 uM after 48 hrs by coulter counter method; conditions: NCI-H522, 48 h, read-out: GI; outline: as §1
[40] = test system: U-251; test: Growth inhibition of human U251 cells at 10 uM after 48 hrs by coulter counter method; conditions: U-251, 48 h, read-out: GI; outline: as §1
[41] = test system: RPMI-8226; test: Growth inhibition of human RPMI8226 cells at 10 uM after 48 hrs by coulter counter method; conditions: RPMI-8226, 48 h, read-out: GI; outline: as §1
[42] = test system: SNB-75; test: Growth inhibition of human SNB75 cells at 10 uM after 48 hrs by coulter counter method; conditions: SNB-75, 48 h, read-out: GI; outline: as §1
[43] = test system: OVCAR-8; test: Growth inhibition of human OVCAR8 cells at 10 uM after 48 hrs by coulter counter method; conditions: OVCAR-8, 48 h, read-out: GI; outline: as §1
[44] = test system: MOLT-4; test: Growth inhibition of human MOLT4 cells at 10 uM after 48 hrs by coulter counter method; conditions: MOLT-4, 48 h, read-out: GI; outline: as §1
[45] = test system: UO-31; test: Growth inhibition of human UO31 cells at 10 uM after 48 hrs by coulter counter method; conditions: UO-31, 48 h, read-out: GI; outline: as §1

With `O=C1CN2N=C(c3ccc(Cl)cc3)OC2=N1` the inhibition of growth at 10 µM [1] was < 10%, the inhibition of growth at 10 µM [2] was < 10% and the inhibition of growth at 10 µM [3] was < 10%. The inhibition of growth at 10 µM [4] was < 10%, the inhibition of growth at 10 µM [5] was < 10% and the inhibition of growth at 10 µM [6] was < 10%. For the same molecule, the inhibition of growth at 10 µM [7] was < 10%, the inhibition of growth at 10 µM [8] was < 10% and the inhibition of growth at 10 µM [9] was < 10%. For the same molecule, the inhibition of growth at 10 µM [10] was < 10%, the inhibition of growth at 10 µM [11] was < 10% and the inhibition of growth at 10 µM [12] was < 10%. The inhibition of growth at 10 µM [13] was < 10%, the inhibition of growth at 10 µM [14] was < 10% and the inhibition of growth at 10 µM [15] was < 10%. For the same molecule, the inhibition of growth at 10 µM [16] was < 10%, the inhibition of growth at 10 µM [17] was < 10% and the inhibition of growth at 10 µM [18] was < 10%. For the same molecule, the inhibition of growth at 10 µM [19] was < 10%, the inhibition of growth at 10 µM [20] was < 10% and the inhibition of growth at 10 µM [21] was < 10%. For the same molecule, the inhibition of growth at 10 µM [22] was < 10%, the inhibition of growth at 10 µM [23] was < 10% and the inhibition of growth at 10 µM [24] was < 10%. The inhibition of growth at 10 µM [25] was < 10%, the inhibition of growth at 10 µM [26] was < 10% and the inhibition of growth at 10 µM [27] was < 10%. The inhibition of growth at 10 µM [28] was < 10%, the inhibition of growth at 10 µM [29] was < 10% and the inhibition of growth at 10 µM [30] was < 10%. The inhibition of growth at 10 µM [31] was < 10%, the inhibition of growth at 10 µM [32] was < 10% and the inhibition of growth at 10 µM [33] was 17.2%. For the same molecule, the inhibition of growth at 10 µM [34] was < 10%, the inhibition of growth at 10 µM [35] was < 10% and the inhibition of growth at 10 µM [36] was < 10%. The inhibition of growth at 10 µM [37] was < 10%, the inhibition of growth at 10 µM [38] was < 10% and the inhibition of growth at 10 µM [39] was 18.9%. For the same molecule, the inhibition of growth at 10 µM [40] was < 10%, the inhibition of growth at 10 µM [41] was < 10% and the inhibition of growth at 10 µM [42] was < 10%. The inhibition of growth at 10 µM [43] was < 10%, the inhibition of growth at 10 µM [44] was < 10% and the inhibition of growth at 10 µM [45] was 26.8%.
